Consider 14 compounds from ChEMBL document CHEMBL1125784, “Geiparvarin analogues. 2. Synthesis and cytostatic activity of 5-(4-arylbutadienyl)-3(2H)-furanones and of N-substituted 3-(4-oxo-2-furanyl)-2-buten-2-yl carbamates” (J Med Chem, 1991).

By IC50 is commonly meant the concentration that gives 50% inhibition.

Converted amounts (≈) assume the structure as drawn.

Assay type in all cases: functional, cell-based
Assay [1] has as its system FM3A. The experiment in a line: Inhibitory activity against proliferation of murine mammary carcinoma FM3A tumor cell line. The conditions noted are these: Mus musculus. The gist of the method:
(§1)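 Molt/4F or FM3A cells were suspended in growth medium and plated at 5×10^4 cells/well with varying compound concentrations. They proliferated 72 h at 37 °C in a humidified, CO2-controlled atmosphere before Coulter-counter enumeration. IC50 is the concentration giving a 50% drop in viable cell count.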

Assay [2] has as its system L1210. The experiment in a line: Inhibitory activity against proliferation of murine leukemia L1210 tumor cell line. The conditions noted are these: Mus musculus. The gist of the method:
(§2)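 L1210 cells in growth medium, seeded at 5×10^4 cells/well with a range of test compound concentrations, grown 48 h at 37 °C in humidified CO2-controlled air. Cells were counted in a Coulter counter. IC50 is the concentration reducing viable cell number by 50%.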

The test system of assay [3] is MT4. The experiment in a line: Inhibitory activity against proliferation of human T-lymphocyte MT-4 tumor cell line. In a few lines:
(§3)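 MT-4 cells in growth medium, plated at 6.25×10^4 cells/well with serial compound concentrations. Incubation was 72 h at 37 °C, humidified and CO2-controlled, then cells were counted electronically (Coulter). IC50 is the concentration lowering viable cell number by 50%.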

Assay [4] has as its system MOLT-4F. The experiment in a line: Inhibitory activity against proliferation of human T-lymphoblast Molt/4F tumor cell line. The gist of the method:
as §1

Assay [5] relates to FM3A. The experiment in a line: Inhibitory activity against proliferation of murine (FM3A) tumor cell. The following applies: Mus musculus. In a few lines: as §1
Assay [6] relates to L1210. The experiment in a line: Inhibitory activity against proliferation of murine (L1210) tumor cell. The conditions noted are these: Mus musculus. In a few lines:
as §2

For assay [7], the system named is MT4. The experiment in a line: Inhibitory activity against proliferation of human(MT-4) tumor cell. The gist of the method: as §3
Assay [8] has as its system MOLT-4F. The experiment in a line: Inhibitory activity against proliferation of human(Molt/4F) tumor cell. In a few lines:
as §1

On to `C/C(=C\COC(=O)Nc1ccccc1)C1=CC(=O)C(C)(C)O1`, for which the 50% inhibitory concentration (IC50) in the assay with FM3A [1] was over 200 mg/L; in the assay with L1210 [2] it was over 200 mg/L; in the assay on MT4 [3] it was 103 mg/L (≈ 342 µM); in the assay on MOLT-4F [4], over 200 mg/L.

`COc1ccc(/C=C/C=C(\C)C2=CC(=O)C(C)(C)O2)cc1`: the IC50 came out at 25 mg/L (≈ 87.9 µM) with FM3A [1], 18 mg/L (≈ 63.3 µM) in the assay with L1210 [2], 5.7 mg/L (≈ 20 µM) with MT4 [3] and 10 mg/L (≈ 35.2 µM) in the assay on MOLT-4F [4].

Consider `C/C(=C\COC(=O)NCCCl)C1=CC(=O)C(C)(C)O1`, for which the 50% inhibitory concentration (IC50) amounted to 20.8 mg/L (≈ 72.3 µM) in the assay on FM3A [5], 5.1 mg/L (≈ 17.7 µM) with L1210 [6], 6.4 mg/L (≈ 22.2 µM) in the assay on MT4 [7] and 10.7 mg/L (≈ 37.2 µM) in the assay with MOLT-4F [8].

In the case of `C/C(=C\C=C\c1ccccc1)C1=CC(=O)C(C)(C)O1`, the IC50 in the assay with FM3A [1] turned out to be 15 mg/L (≈ 59 µM); in the assay on L1210 [2], 14 mg/L (≈ 55 µM); with MT4 [3] it was 6.5 mg/L (≈ 25.6 µM); in the assay with MOLT-4F [4], 14 mg/L (≈ 55 µM).

`C/C(=C\COC(=O)NC1CCCCC1)C1=CC(=O)C(C)(C)O1`: the half-maximal inhibitory concentration (IC50) amounted to 13 mg/L (≈ 42.3 µM) in the assay on FM3A [1], 3.7 mg/L (≈ 12 µM) in the assay with L1210 [2], 2.4 mg/L (≈ 7.81 µM) in the assay on MT4 [3] and 3.4 mg/L (≈ 11.1 µM) in the assay with MOLT-4F [4].

`C/C(=C\COC(=O)NC(C)C)C1=CC(=O)C(C)(C)O1`: the half-inhibitory concentration (IC50) with FM3A [1] was 7.2 mg/L (≈ 26.9 µM); with L1210 [2], 4.9 mg/L (≈ 18.3 µM); in the assay on MT4 [3], 2.3 mg/L (≈ 8.6 µM); with MOLT-4F [4], 6.6 mg/L (≈ 24.7 µM).

Regarding `C/C(=C\COC(=O)NCc1ccccc1)C1=CC(=O)C(C)(C)O1`, the IC50 worked out at 8.1 mg/L (≈ 25.7 µM) in the assay on FM3A [1], 4.7 mg/L (≈ 14.9 µM) in the assay on L1210 [2], 2 mg/L (≈ 6.34 µM) in the assay on MT4 [3] and 6 mg/L (≈ 19 µM) in the assay with MOLT-4F [4].

Regarding `COc1cc2ccc(=O)oc2cc1OC/C=C(\C)C1=CC(=O)C(C)(C)O1`, the IC50 worked out at 3.9 mg/L (≈ 10.9 µM) with FM3A [5], 2 mg/L (≈ 5.61 µM) with L1210 [6], 0.6 mg/L (≈ 1.68 µM) in the assay with MT4 [7] and 2.9 mg/L (≈ 8.14 µM) with MOLT-4F [8].

On to `CCCCCCCCNC(=O)OC/C=C(\C)C1=CC(=O)C(C)(C)O1`, for which the IC50 worked out at 7.1 mg/L (≈ 21 µM) with FM3A [5], 2 mg/L (≈ 5.93 µM) in the assay on L1210 [6], 1.3 mg/L (≈ 3.85 µM) with MT4 [7] and 1.7 mg/L (≈ 5.04 µM) with MOLT-4F [8].

`C/C(=C\COC(=O)NC(C)(C)C)C1=CC(=O)C(C)(C)O1`: the half-maximal inhibitory concentration (IC50) stood at 7.1 mg/L (≈ 25.2 µM) in the assay with FM3A [1], 4.1 mg/L (≈ 14.6 µM) with L1210 [2], 2.1 mg/L (≈ 7.46 µM) in the assay with MT4 [3] and 6.1 mg/L (≈ 21.7 µM) in the assay on MOLT-4F [4].

In the case of `CCCCNC(=O)OC/C=C(\C)C1=CC(=O)C(C)(C)O1`, the half-maximal inhibitory concentration (IC50) is 7.7 mg/L (≈ 27.4 µM) in the assay on FM3A [1], 2.6 mg/L (≈ 9.24 µM) in the assay on L1210 [2], 1.2 mg/L (≈ 4.27 µM) in the assay with MT4 [3] and 5.3 mg/L (≈ 18.8 µM) in the assay on MOLT-4F [4].

For the compound `C=CCNC(=O)OC/C=C(\C)C1=CC(=O)C(C)(C)O1`, the half-inhibitory concentration (IC50) in the assay with FM3A [1] turned out to be 7.6 mg/L (≈ 28.6 µM); in the assay with L1210 [2], 6.2 mg/L (≈ 23.4 µM); in the assay with MT4 [3] it was 2.8 mg/L (≈ 10.6 µM); in the assay with MOLT-4F [4] it was 7.7 mg/L (≈ 29 µM).

`C/C(=C\C=C\c1ccc2ccc(=O)oc2c1)C1=CC(=O)C(C)(C)O1`: the 50% inhibitory concentration (IC50) with FM3A [5] was over 100 mg/L; in the assay on L1210 [6] it was 63 mg/L (≈ 195 µM); in the assay on MT4 [7], 2.9 mg/L (≈ 9 µM); in the assay on MOLT-4F [8], 13 mg/L (≈ 40.3 µM).

As to `C/C(=C\C=C/C1CCCCC1)C1=CC(=O)C(C)(C)O1`, the IC50 with FM3A [1] is 10.8 mg/L (≈ 41.5 µM); in the assay on L1210 [2], 23 mg/L (≈ 88.3 µM); in the assay with MT4 [3], 8.4 mg/L (≈ 32.3 µM); with MOLT-4F [4] it was 7.1 mg/L (≈ 27.3 µM).
